Data set [1] deals with T1, Peroxisome proliferator-activated receptor gamma (Homo sapiens, UniProt P37231).
T1 sequence (P37231 whole entry): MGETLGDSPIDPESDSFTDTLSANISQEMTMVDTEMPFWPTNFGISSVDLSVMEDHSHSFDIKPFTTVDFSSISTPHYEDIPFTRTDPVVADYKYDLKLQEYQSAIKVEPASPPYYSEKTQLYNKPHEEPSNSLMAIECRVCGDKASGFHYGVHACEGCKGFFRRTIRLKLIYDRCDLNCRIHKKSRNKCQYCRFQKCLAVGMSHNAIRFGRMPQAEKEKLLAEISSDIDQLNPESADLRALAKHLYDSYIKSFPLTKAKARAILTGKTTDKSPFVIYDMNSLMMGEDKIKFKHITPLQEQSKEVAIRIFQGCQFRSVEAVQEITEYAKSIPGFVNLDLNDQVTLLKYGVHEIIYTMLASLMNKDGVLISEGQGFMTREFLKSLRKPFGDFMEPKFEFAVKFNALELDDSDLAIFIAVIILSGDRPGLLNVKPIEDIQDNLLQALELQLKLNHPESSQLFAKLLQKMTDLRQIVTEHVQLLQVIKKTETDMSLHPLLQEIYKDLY
Kind of data set: Inhibition of human PPAR-gamma.

The target of data set [2] is Estrogen receptor beta (Homo sapiens, UniProt Q92731). Briefly: Inhibition of human estrogen receptor beta.
Sequence of Estrogen receptor beta (Q92731 whole entry): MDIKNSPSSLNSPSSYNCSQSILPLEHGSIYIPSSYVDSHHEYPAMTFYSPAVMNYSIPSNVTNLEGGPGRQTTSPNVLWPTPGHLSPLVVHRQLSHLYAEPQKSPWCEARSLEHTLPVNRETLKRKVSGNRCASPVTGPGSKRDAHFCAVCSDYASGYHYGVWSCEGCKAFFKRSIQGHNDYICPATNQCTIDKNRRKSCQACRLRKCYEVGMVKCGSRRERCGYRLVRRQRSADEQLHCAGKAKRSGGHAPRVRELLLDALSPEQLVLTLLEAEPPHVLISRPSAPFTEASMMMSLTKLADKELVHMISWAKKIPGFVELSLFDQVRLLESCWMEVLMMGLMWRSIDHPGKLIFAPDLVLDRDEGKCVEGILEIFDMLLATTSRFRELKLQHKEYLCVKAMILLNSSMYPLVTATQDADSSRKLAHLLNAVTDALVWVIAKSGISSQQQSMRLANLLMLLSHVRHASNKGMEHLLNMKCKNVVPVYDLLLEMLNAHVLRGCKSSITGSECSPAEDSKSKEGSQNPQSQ
The target in data set [3] is T2, Peroxisome proliferator-activated receptor alpha (Homo sapiens, UniProt Q07869).
T2 sequence (Q07869 whole entry): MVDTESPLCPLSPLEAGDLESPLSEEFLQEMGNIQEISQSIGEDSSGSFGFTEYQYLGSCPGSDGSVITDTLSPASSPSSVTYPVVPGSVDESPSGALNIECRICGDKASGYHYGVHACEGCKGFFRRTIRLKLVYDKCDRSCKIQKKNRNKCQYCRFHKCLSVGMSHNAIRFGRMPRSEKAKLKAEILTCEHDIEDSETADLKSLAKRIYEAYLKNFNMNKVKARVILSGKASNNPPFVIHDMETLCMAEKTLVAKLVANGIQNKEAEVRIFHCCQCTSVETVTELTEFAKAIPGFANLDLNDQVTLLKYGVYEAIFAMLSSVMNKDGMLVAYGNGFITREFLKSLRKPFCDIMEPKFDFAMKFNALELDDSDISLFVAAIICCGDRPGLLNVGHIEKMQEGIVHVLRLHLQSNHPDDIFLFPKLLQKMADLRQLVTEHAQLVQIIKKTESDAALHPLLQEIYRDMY
Kind of data set: Antagonist activity at human PPAR-alpha assessed as inhibition of GW7647-induced effect after overnight incubation by cell-based luciferase reporter gene assay. For orientation: Reporter assays use an easily measured gene product as a stand-in for the process of interest.

The target of data set [4] is T3, Peroxisome proliferator-activated receptor delta (Homo sapiens, UniProt Q03181).
T3 sequence (Q03181 whole entry): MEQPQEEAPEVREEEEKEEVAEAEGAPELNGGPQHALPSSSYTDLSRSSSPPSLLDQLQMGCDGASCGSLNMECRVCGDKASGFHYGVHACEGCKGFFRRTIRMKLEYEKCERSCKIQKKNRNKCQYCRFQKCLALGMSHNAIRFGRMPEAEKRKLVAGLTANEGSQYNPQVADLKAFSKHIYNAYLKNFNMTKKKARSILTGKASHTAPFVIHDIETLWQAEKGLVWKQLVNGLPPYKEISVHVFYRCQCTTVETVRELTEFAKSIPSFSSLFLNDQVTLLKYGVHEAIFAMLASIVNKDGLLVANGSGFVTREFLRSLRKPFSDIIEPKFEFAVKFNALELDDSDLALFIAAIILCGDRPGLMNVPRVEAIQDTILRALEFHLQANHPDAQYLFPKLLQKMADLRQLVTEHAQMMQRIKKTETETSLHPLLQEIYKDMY
Kind of data set: Inhibition of human PPAR-delta.

The nature of data set [5]: Solubility of the compound in aqueous buffer at pH 7.4 after 24 hrs by LC-MS/MS analysis. Format: physicochemical. The essentials:
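Compound from a 10 mM DMSO stock was added to pH 7.4 buffer, vortexed 2 min, then shaken on an orbital shaker for 24 h at room temperature. Samples were then vacuum-filtered through a polycarbonate membrane before measurement.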

A short description of data set [6]: Cmax in CD-1 mouse at 30 mg/kg, ip after 1 hr. More on the design: dose 30 mg/kg, route intraperitoneal. Conditions: in vivo. Format: ADME, organism-based. The essentials: (§1)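 Mouse pharmacokinetics in CD1 mice given a single intraperitoneal dose of 30 mpk, formulated in saline or in 98% saline/2% tween.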
The target in data set [7] is T4, Thyroid hormone receptor beta (Homo sapiens, UniProt P10828).
T4 sequence (P10828 whole entry): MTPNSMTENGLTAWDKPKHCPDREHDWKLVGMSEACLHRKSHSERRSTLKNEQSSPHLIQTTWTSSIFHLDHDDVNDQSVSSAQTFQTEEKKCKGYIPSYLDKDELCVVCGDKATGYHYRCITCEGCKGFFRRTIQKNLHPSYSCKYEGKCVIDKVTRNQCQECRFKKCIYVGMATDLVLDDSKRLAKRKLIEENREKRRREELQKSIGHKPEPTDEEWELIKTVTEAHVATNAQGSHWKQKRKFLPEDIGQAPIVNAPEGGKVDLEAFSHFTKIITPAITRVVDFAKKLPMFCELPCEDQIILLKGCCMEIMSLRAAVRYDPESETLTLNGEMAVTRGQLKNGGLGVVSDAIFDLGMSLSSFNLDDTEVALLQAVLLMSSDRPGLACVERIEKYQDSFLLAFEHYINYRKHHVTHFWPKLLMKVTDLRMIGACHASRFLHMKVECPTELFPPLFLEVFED
Kind of data set: Inhibition of human thyroid hormone receptor-beta.

A short description of data set [8]: AUC in CD-1 mouse at 30 mg/kg, ip. The format is ADME, organism-based. Further details: dose 30 mg/kg, route intraperitoneal. Conditions: plasma. The essentials: as §1
Data set [9] in a line: (§2) Metabolic stability in mouse plasma assessed as compound remaining at 1 uM after 24 hrs by LC-MS/MS analysis. The format is ADME, cell-free. Conditions: read-out: Stability. The essentials:
(§3)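 A 30 mM DMSO stock was diluted to 100 µM in acetonitrile, then spiked into thawed mouse plasma (1 µM final) and incubated at 37 °C. Aliquots were precipitated in acetonitrile containing buspirone, shaken 5 min and centrifuged at 4000g for 10 min. Supernatant was analysed by LC-MS/MS. Percent remaining = concentration at each time / t0 concentration × 100; mean of at least three experiments.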

Data set [10] concerns the target T5, Glucocorticoid receptor (Homo sapiens, UniProt P04150).
T5 sequence (P04150 whole entry): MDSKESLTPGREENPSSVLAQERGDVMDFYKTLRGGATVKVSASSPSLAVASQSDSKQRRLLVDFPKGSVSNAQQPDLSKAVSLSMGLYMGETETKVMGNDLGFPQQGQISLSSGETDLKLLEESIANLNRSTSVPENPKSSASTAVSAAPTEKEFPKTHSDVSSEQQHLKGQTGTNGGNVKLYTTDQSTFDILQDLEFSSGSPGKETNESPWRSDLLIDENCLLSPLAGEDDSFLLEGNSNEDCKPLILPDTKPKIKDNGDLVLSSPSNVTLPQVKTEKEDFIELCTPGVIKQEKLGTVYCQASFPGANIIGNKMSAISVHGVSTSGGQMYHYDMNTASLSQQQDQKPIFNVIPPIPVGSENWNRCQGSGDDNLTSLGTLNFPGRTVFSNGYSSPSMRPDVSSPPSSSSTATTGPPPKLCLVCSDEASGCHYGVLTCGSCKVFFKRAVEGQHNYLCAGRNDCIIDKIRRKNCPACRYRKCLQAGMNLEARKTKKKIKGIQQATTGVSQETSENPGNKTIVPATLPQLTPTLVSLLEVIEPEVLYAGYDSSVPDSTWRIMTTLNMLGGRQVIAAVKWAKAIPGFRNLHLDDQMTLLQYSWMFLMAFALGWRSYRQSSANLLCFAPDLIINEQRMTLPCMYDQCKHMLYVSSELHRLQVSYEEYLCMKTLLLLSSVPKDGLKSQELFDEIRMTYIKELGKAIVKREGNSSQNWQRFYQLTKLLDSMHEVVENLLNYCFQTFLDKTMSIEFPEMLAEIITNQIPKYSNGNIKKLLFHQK
Kind of data set: Inhibition of human glucocorticoid receptor.

Data set [11] deals with Plasma. Briefly: Drug level in mouse plasma treated with 1 uM 5 after 24 hrs by LC-MS/MS analysis. Format: ADME, cell-free.
Data set [12] concerns the target T2, Peroxisome proliferator-activated receptor alpha. Kind of data set: Agonist activity at human PPAR-alpha.
Data set [13] deals with Mus musculus. Briefly: Reduction in plasma FGF21 level in C57Bl/6 mouse at 30 mg/kg, ip administered for 4 days followed by fasting for last 48 hrs measured 4 hrs post last dose by ELISA. Format: functional, organism-based. More on the design: dose 30 mg/kg. The method, boiled down:
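C57Bl/6 mice received intraperitoneal drug or saline vehicle daily for four days, with 48 h fasting starting on day 2. Four hours after the final dose, blood was taken by terminal cardiac puncture into EDTA. Plasma FGF21 was measured by ELISA and compared against vehicle by t test.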
A general note: In an ELISA, binding on a coated surface is turned into a signal by an enzyme label.

Data set [14] relates to Plasma. The data set is described as §2. Format: ADME, cell-free. Conditions: 24 h, 1 µM. The essentials: as §3
Data set [15] concerns the target T2, Peroxisome proliferator-activated receptor alpha. Briefly: Antagonist activity at GST-tagged PPAR-alpha (unknown origin) assessed as inhibition of GW7647-induced effect after 2 hrs by TR-FRET assay. For orientation: In TR-FRET formats the signal depends on donor and acceptor labels being close together.

Converted amounts (≈) assume the structure as drawn. The source made the active and inactive calls. No cut-off for these calls is given here. A value given as a limit tells only on which side of the number the result lay.

For `CCn1c(CCCc2ccc(-c3ccc(NS(=O)(=O)c4ccc(-c5ccc(OC)cc5)cc4)cc3)cc2)nn(Cc2ccc(C(C)(C)C)cc2)c1=O`, the half-inhibitory concentration (IC50) (usually the concentration needed to halve the response being measured) in [1] was over 100 µM; in [2] it was 34.8 µM; in [3], 4.8 µM; in data set [4], over 100 µM; in data set [7], over 69 µM; in data set [10], 32 µM. Further, in [5], the solubility (as a rule, how much of the substance goes into solution per volume) at 24 h was 0.082 µM (≈ 0.0586 µg/mL). Besides, the peak level in data set [6] (Cmax) was 7.2 µM. The exposure (AUC) (commonly concentration integrated over time) in data set [8] came out at 23000 ng·h/mL. In addition, in data set [9], the remaining at 24 h, 1 µM was 119%.
With `CCn1c(CCCc2ccc(OC(C)(C)C(=O)O)cc2)nn(Cc2ccc(C(C)(C)C)cc2)c1=O`, the Drug metabolism entry in data set [11] is given as “metabolite_detected”.
For `CCn1c(CCCc2ccc(-c3ccc(NS(=O)(=O)c4ccccc4)cn3)cc2)nn(Cc2ccc(C(C)(C)C)cc2)c1=O`, the IC50 in data set [1] was 15 µM; in data set [2], 15.2 µM; in data set [3] it was 0.077 µM; in [4], 6 µM; in data set [7], over 100 µM; in data set [10], 32.5 µM. The concentration for a half-maximal effect (EC50) (usually the concentration at which the effect is half-maximal) in data set [12] is over 100 µM; in data set [15] it was 1.4 µM. The compound also had a solubility at 24 h in data set [5] of 1.5 µM (≈ 0.915 µg/mL). Besides, in data set [6], the Cmax (in general, the peak of the concentration-time curve) worked out at 1.2 µM. For the same compound, in [13], the result was Active. Besides, the area under the curve (AUC) in [8] came to 3400 ng·h/mL. The Stability in data set [14] is on record as 140.6%.

The values above are taken from ChEMBL document CHEMBL3259631, “Identification of the first potent, selective and bioavailable PPARα antagonist” (Bioorg Med Chem Lett, 2014).
